One assay has as its system HEK293. The assay can be described thus: Selectivity index, ratio of Ki for human recombinant CB1 receptor expressed in HEK293 cell membranes to Ki for human recombinant CB2 receptor expressed in HEK293 cell membranes. The format is cell-based.
Assay [1] has as its target T1, Cannabinoid receptor 2 (Homo sapiens, UniProt P34972). In words: Displacement of [3H]CP55,940 from human recombinant CB2 receptor expressed in HEK293 cell membranes after 90 mins. In general terms: Loss of bound radioactivity is the signal in a displacement assay; it reports binding, not function.
Assay [2] addresses Cannabinoid receptor 1 (Homo sapiens, UniProt P21554). The assay can be described thus: Displacement of [3H]CP55,940 from human recombinant CB1 receptor expressed in HEK293 cell membranes after 90 mins.
Assay [3] can be described thus: Selectivity ratio of EC50 for CB1 receptor in rat cerebellar membranes to EC50 for human CB2 receptor expressed in CHO membranes. The format is cell membranes.
Assay [4] has as its target T1, Cannabinoid receptor 2. In words: Agonist activity at human CB2 receptor expressed in CHO membranes by [35S]GTPgammaS binding assay. The class given is functional, cell membranes. The method in brief: (§1)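 [35S]GTPgammaS binding in membranes from hCB2-transfected CHO cells; stimulation or inhibition of constitutive activity measured from dose-response curves. Mock-transfected cell membranes as control. Three independent experiments in duplicate.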
In general terms: GTPγS resists hydrolysis and so accumulates on activated G proteins.

Assay [5] concerns the target Cannabinoid receptor 1 (Rattus norvegicus, UniProt P20272). The assay can be described thus: Agonist activity at CB1 receptor in rat cerebellar membranes by [35S]GTPgammaS binding assay. The format is functional, cell membranes, Cerebellum, Membrane. In outline: (§2)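 [35S]GTPgammaS binding in rat cerebellar membranes as CB1R-mediated G protein activity; compounds tested for stimulation or antagonism. Three independent experiments in duplicate.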

Assay [6] addresses T1, Cannabinoid receptor 2. In words: Neutral antagonist activity at human CB2 receptor expressed in CHO membranes by [35S]GTPgammaS binding assay in presence of SR144528. The class given is functional, cell membranes. In outline:
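[35S]GTPgammaS binding in hCB2-CHO membranes; compound added against inverse agonist SR144528 at 3 nM to assess reversal of its response. Three independent experiments in duplicate.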

Assay [7] addresses Cannabinoid receptor 1 (Rattus norvegicus) (UniProt P20272). The assay can be described thus: Agonist activity at CB1 receptor in rat cerebellar membranes at <10 uM by [35S]GTPgammaS binding assay. Particulars: Cerebellum, Membrane. The format is functional, cell membranes. The method in brief: as §2
In assay [8] the target is T1, Cannabinoid receptor 2. In words: Competitive antagonist activity at human CB2 receptor expressed in CHO membranes assessed as inhibition of HU-210-induced [35S]GTPgammaS binding. As to conditions: read-out: pA2 (converted). The format is functional, cell membranes. In outline:
(§3)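 [35S]GTPgammaS binding in hCB2-CHO membranes; test compound against HU210 (1 nM for single-point reversal; full HU210 dose-responses for competitive analysis, pA2 derived). Three independent experiments in duplicate.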

The target of assay [9] is T1, Cannabinoid receptor 2. In words: Partial inverse agonist activity at human CB2 receptor expressed in CHO membranes by [35S]GTPgammaS binding assay relative to basal control. The class given is functional, cell membranes. The method in brief:
as §1

In assay [10] the target is T1, Cannabinoid receptor 2. In words: Antagonist activity at human CB2 receptor expressed in CHO membranes assessed as inhibition of HU-210-induced [35S]GTPgammaS binding. The format is functional, cell membranes. The method in brief:
as §3

Assay [11] addresses Cannabinoid receptor 1 (Rattus norvegicus) (UniProt P20272). The assay can be described thus: Antagonist activity at CB1 receptor in rat cerebellar membranes at <10 uM by [35S]GTPgammaS binding assay. The format is functional, cell membranes. As to conditions: Cerebellum, Membrane. In outline: as §2
Assay [12] addresses T1, Cannabinoid receptor 2. In words: Inverse agonist activity at human CB2 receptor expressed in CHO membranes by [35S]GTPgammaS binding assay. The class given is functional, cell membranes. In outline:
as §1

What is called Ki is a measure of affinity in units of concentration, obtained from inhibition or displacement. As usually defined, the EC50 is the concentration that produces a half-maximal response. Broadly, the IC50 is the concentration at which inhibition is half-maximal. A low value points to greater potency in that assay.

Each structure is given as a SMILES string. Activity calls are given as the source filed them. The rule behind the calls is not given here.

Sequence of Cannabinoid receptor 1 (Homo sapiens, UniProt P21554) (P21554 whole entry): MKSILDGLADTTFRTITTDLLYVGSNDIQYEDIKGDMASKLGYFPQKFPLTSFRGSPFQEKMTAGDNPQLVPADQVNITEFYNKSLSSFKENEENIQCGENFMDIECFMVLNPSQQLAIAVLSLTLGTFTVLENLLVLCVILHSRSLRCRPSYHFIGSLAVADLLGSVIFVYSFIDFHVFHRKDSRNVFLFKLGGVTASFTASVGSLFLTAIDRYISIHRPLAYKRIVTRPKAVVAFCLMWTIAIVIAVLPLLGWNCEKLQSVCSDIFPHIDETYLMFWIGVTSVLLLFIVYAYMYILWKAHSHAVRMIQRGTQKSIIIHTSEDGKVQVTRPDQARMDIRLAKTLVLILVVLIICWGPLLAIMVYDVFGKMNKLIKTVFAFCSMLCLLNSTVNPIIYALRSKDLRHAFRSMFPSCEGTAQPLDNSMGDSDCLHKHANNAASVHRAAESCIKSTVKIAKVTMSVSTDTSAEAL
Sequence of Cannabinoid receptor 1 (Rattus norvegicus) (P20272 whole entry): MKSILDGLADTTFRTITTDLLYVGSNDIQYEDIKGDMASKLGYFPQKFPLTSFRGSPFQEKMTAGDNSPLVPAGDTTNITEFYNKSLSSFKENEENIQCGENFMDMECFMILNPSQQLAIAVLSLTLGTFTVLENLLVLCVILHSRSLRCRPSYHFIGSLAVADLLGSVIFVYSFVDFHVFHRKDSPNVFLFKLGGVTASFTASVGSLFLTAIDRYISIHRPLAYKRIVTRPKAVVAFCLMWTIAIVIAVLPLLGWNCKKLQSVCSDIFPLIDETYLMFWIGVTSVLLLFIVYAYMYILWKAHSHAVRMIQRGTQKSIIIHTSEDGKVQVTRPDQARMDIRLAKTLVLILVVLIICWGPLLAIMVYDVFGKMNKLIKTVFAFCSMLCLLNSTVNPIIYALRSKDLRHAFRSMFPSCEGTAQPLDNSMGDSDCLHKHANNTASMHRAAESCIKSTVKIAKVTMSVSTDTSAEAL
T1 sequence (P34972 whole entry): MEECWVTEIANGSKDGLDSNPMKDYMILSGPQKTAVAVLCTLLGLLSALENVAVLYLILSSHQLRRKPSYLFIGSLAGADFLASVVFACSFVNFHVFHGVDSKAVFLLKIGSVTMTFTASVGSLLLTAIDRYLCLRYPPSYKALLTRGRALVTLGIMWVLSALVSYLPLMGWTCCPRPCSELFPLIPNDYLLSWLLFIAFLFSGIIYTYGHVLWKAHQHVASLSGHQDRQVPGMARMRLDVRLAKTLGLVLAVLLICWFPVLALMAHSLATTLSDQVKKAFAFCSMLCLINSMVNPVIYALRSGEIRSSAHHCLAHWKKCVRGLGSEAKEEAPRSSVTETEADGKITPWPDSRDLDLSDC
Sequence of Cannabinoid receptor 1 (Rattus norvegicus, UniProt P20272) (P20272 whole entry): as the sequence (P20272 whole entry) above

Regarding `CCOC(=O)/C=C/c1cc(C(=O)NC2CCCCCC2)c(=O)n(Cc2ccc(F)cc2)c1`, the Ratio Ki in the assay on HEK293 stood at 1.8. In addition, the Ki on Cannabinoid receptor 2 [1] came out at 13.7 nM; at Cannabinoid receptor 1 [2], 24.8 nM.
`O=C(NC1CCCCCC1)c1cc(Br)cn(Cc2ccc(F)cc2)c1=O`: the Ratio Ki in the assay on HEK293 stood at 4. Also, the Ki on Cannabinoid receptor 2 [1] came out at 2.2 nM; on Cannabinoid receptor 1 [2] it was 8.8 nM.
For `O=C(NC1CCCCCC1)c1cccn(Cc2ccc(I)cc2)c1=O`, in that order: 6.8, 187 nM and 1270 nM.
Regarding `CC1CCC(NC(=O)c2cccn(CCO)c2=O)CC1` (stereo not drawn), the Ki at Cannabinoid receptor 2 [1] and on Cannabinoid receptor 1 [2] was more than 10000 nM throughout.
In the case of `O=C(NC1CCCCCC1)c1cccn(Cc2ccc(F)cc2)c1=O`, the Ratio EC50 in assay [3] came to 200. Further, the values for the EC50 on Cannabinoid receptor 2 [4] and at Cannabinoid receptor 1 [5] were 6.31 nM and 1580 nM, respectively. In addition, the Ratio Ki in the assay on HEK293 was 5.5.
For the compound `CCCCn1cccc(C(=O)NC2CCC(C)CC2)c1=O` (stereo not drawn), the Ratio Ki in the assay on HEK293 is 15.6. Moreover, the Ki at Cannabinoid receptor 2 [1] stood at 104 nM; at Cannabinoid receptor 1 [2], 1620 nM.
Turning to `O=C(NC1CCCCCC1)c1cccn(Cc2cccc(I)c2)c1=O`, the Ratio Ki in the assay with HEK293 amounted to 4.6. In addition, the Ki at Cannabinoid receptor 2 [1] turned out to be 397 nM; on Cannabinoid receptor 1 [2], 1830 nM.
For `O=C(NC1CCCCCC1)c1cccn(Cc2ccc(Cl)cc2)c1=O`, in that order: 13.1, 4.2 nM and 55 nM.
For `O=C(NC1CCCCCC1)c1cc(-c2ccc(F)cc2)cn(Cc2ccc(F)cc2)c1=O` the same measures were 8.6, 2.8 nM and 24 nM.
For `CC1CCC(NC(=O)c2cccnc2OCc2ccccc2)CC1` (stereo not drawn) the same measures were 5.2, 594 nM and 3090 nM.
Regarding `O=C(O)CCCn1cccc(C(=O)NC2CCCCCC2)c1=O`, the Ki on Cannabinoid receptor 2 [1] and at Cannabinoid receptor 1 [2] was more than 10000 nM each time.
`CCCCn1cc(Br)cc(C(=O)NC2CCCCCC2)c1=O`: the Ratio Ki in the assay with HEK293 is 4.5. For the same compound, the Ki at Cannabinoid receptor 2 [1] came out at 5.1 nM; on Cannabinoid receptor 1 [2] it was 23 nM.
With `CC1CCC(NC(=O)c2cccnc2OCc2ccc(F)cc2)CC1` (stereo not drawn), the Ratio Ki in the assay on HEK293 was 11. Besides, the Ki amounted to 80 nM on Cannabinoid receptor 2 [1] and 884 nM on Cannabinoid receptor 1 [2].
For `O=C(NC1CCCCCC1)c1cc(/C=C/c2ccccc2)cn(Cc2ccc(F)cc2)c1=O`, in that order: 3, 7.9 nM and 24 nM.
Regarding `O=C(NC1CCCCCC1)c1cc(-c2ccc(F)cc2)cn(CCN2CCOCC2)c1=O`, the Ratio Ki in the assay with HEK293 is 43.4. Also, the Ki on Cannabinoid receptor 2 [1] amounted to 63 nM; on Cannabinoid receptor 1 [2], 2730 nM.
Take `CC1CCC(NC(=O)c2cccn(CCCO)c2=O)CC1` (stereo not drawn): the Ki on Cannabinoid receptor 2 [1] and on Cannabinoid receptor 1 [2] was more than 10000 nM in each case.
With `CC1CCC(NC(=O)c2cccn(Cc3ccccc3)c2=O)CC1` (stereo not drawn), in the assay with HEK293, the Ratio Ki was found to be 7.3. The Ki at Cannabinoid receptor 2 [1] is 53 nM; on Cannabinoid receptor 1 [2], 386 nM.
As for `CCCn1cccc(C(=O)NC2CCC(C)CC2)c1=O` (stereo not drawn), the Ki at Cannabinoid receptor 2 [1] is 583 nM; at Cannabinoid receptor 1 [2], more than 10000 nM.
For `CCOC(=O)CCCn1cccc(C(=O)NC2CCCCCC2)c1=O`, in that order: 1830 nM and more than 10000 nM.
On to `COc1ccc(-c2cc(C(=O)NC3CCCCCC3)c(=O)n(Cc3ccc(F)cc3)c2)cc1`, for which the result at Cannabinoid receptor 2 [6] was Active. In addition, the result (in assay [7]; in assay [11]; on Cannabinoid receptor 2 [4]) was inactive. The Kb on Cannabinoid receptor 2 [8] was 100 nM. Further, at Cannabinoid receptor 2 [9], the Activity amounted to 88%. The inhibition result at Cannabinoid receptor 2 [10] was “Dose-dependent effect”. For the same compound, the Ratio Ki in the assay with HEK293 worked out at 63. Moreover, the Ki at Cannabinoid receptor 2 [1] is 1 nM; on Cannabinoid receptor 1 [2] it was 63 nM.
In the case of `CC1CCC(NC(=O)c2cccn(Cc3ccc(F)cc3)c2=O)CC1` (stereo not drawn), the Ratio Ki with HEK293 worked out at 14.6. Moreover, the figures for the Ki at Cannabinoid receptor 2 [1] and at Cannabinoid receptor 1 [2] were 4.8 nM and 70 nM, respectively.
Take `CCCCOc1ncc(Br)cc1C(=O)NC1CCCCCC1`: the Ki is 396 nM on Cannabinoid receptor 2 [1] and more than 10000 nM at Cannabinoid receptor 1 [2].
As to `O=C(NC1CCCCCC1)c1cc(Br)cn(CCN2CCOCC2)c1=O`, the Ratio Ki in the assay with HEK293 was determined as 3.7. Besides, the results for the Ki at Cannabinoid receptor 2 [1] and on Cannabinoid receptor 1 [2] were 65 nM and 243 nM, respectively.
For `O=C(NC1CCCCCC1)c1cccnc1OCc1ccccc1` the same measures were 4, 481 nM and 1920 nM.
Consider `O=C(NC1CCCCCC1)c1cccn(Cc2ccccc2)c1=O`, for which the Ratio Ki with HEK293 stood at 7. In addition, the Ki at Cannabinoid receptor 2 [1] stood at 8 nM; on Cannabinoid receptor 1 [2], 56 nM.
Take `O=C(NC1CCCCCC1)c1cc(-c2ccccc2)cn(Cc2ccc(F)cc2)c1=O`: the outcome in assay [7] and in [11] was inactive. The same compound showed an IC50 on Cannabinoid receptor 2 [12] of 1.58 nM. Further, the Ratio Ki with HEK293 was determined as 29. Further, the Ki at Cannabinoid receptor 2 [1] amounted to 1.2 nM; on Cannabinoid receptor 1 [2] it was 35 nM.

The values above are taken from ChEMBL document CHEMBL3112511, “1,2-Dihydro-2-oxopyridine-3-carboxamides: the C-5 substituent is responsible for functionality switch at CB2 cannabinoid receptor” (Eur J Med Chem, 2014).
